STAT3 activator: STAT3 signaling activation; activation (% of control), % at 5.6 µM; hit rate 0.91% among 190,000; U3A cells, IL-6 STAT3-luciferase reporter, luminescence; 100% = signal with IL-6 EC80 alone;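 active means activation above the screen-wide mean of compound activation plus 3 SD, cut at about 130% in these data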;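 further: 0% = background luminescence of wells with medium and substrate only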
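Test system: human U3A cells carrying STAT3-luciferase construct; control set: IL-6-only wells as 100% reference; timing: compound pre-incubation 1 h before IL-6, then 6 h stimulation at 37 °C; also added: IL-6 stimulus at 33 ng/mL final; evaluation: % activation versus median of IL-6-stimulated wells; detection: reporter luminescence signal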
FXIa inh 1536: blocks human coagulation factor XIa protease activity; P03951; purified FXIa, Boc-Glu-Ala-Arg-AMC fluorogenic substrate; inhibition, % at 5 µM; hit rate 0.14% among 220,000; AID 798;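 active means inhibition of at least 40%; inactive means inhibition below 40%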;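 further: fluorescence of freed AMC excited at 355 nm; 0% = enzyme without compound and 100% = no enzyme blank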
Target sequence (P03951 19-387 limits assumed): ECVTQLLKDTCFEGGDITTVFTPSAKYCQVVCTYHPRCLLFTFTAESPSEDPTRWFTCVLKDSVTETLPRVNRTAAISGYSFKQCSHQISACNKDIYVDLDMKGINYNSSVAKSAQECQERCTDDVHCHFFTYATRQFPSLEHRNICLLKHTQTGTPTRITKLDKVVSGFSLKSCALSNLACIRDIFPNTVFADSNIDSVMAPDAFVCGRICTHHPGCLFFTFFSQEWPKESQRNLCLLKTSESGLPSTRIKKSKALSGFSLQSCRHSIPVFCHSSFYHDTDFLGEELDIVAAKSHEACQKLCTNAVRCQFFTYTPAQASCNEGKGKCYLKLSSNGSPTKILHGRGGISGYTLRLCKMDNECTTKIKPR
Target sequence (P03951 388-625 limits assumed): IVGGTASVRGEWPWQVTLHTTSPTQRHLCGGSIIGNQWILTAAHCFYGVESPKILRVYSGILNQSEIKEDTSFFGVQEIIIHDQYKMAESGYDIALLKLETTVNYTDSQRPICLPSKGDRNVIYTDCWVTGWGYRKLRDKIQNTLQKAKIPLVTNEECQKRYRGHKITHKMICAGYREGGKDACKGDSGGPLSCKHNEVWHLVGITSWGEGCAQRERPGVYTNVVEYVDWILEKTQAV
thrombin 1536: blocks human thrombin protease activity; alpha-thrombin, Boc-VPR-AMC fluorogenic substrate cleavage; inhibition, % at 5 µM; hit rate 0.26% among 220,000; AID 1046;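 active means inhibition at or above 40%; inactive means inhibition below 40%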;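 further: 0% = enzyme with no compound and 100% = wells without enzyme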
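Test system: human alpha-thrombin protein / Dosing: one concentration per compound, 5 µM, with 0.2% DMSO / Medium: pH 7.5 Tris-saline with Tween 20 / Benchmarks: no-compound enzyme wells and no-enzyme blanks / Read-out basis: percent inhibition of thrombin substrate cleavage / Timing: reaction at room temperature / Measured by: fluorescence, ex 355 nm, em 460 nm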
FXIIa inh 1536: inhibitors of human coagulation factor XIIa; P00748; inhibition, % at 5 µM; hit rate 0.3% among 220,000; purified FXIIa, Boc-QGR-AMC fluorogenic substrate, 2 h; AID 800; in the data active means inhibition above about 40%;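 further: 0% = enzyme with no compound and 100% = blank without enzyme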
AHR activator: activators of human aryl hydrocarbon receptor; AID 2796; AHR-responsive luciferase reporter cells, luminescence; hit rate 2.5% among 320,000; P35869; activation, % at 5 µM; in the data active means activation above about 47%;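 further: 0% = vehicle wells and 100% = reference agonist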
hK5 inh: blocks human kallikrein 5 protease activity; Q9Y337; recombinant hK5, fluorogenic AMC substrate cleavage; inhibition, % at 5 µM; hit rate 0.59% among 210,000; AID 873;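 active means inhibition of 40% or more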;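 further: 0% = enzyme controls without compound and 100% = no-enzyme blanks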
AHR act cf: confirmation of human aryl hydrocarbon receptor activators. human cells, AHR-responsive luciferase reporter, luminescence. hit rate 87% among 2,300. shares compounds with AHR activator. activation, % at 9 µM; in the data active means activation above about 49%;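 further: HepG2 hepatoma cells carrying a DRE-driven firefly luciferase reporter; 0% = vehicle wells and 100% = reference agonist wells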
PXR act counter: PXR activation, counter-screen for AHR activators; cell-based PXR reporter, luciferase luminescence; activation, % at 11.6 µM; AID 434939; hit rate 88% among 2,300; shares compounds with AHR activator; in the data active means activation above about 11%;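 further: human hepatoma DPX-2 cells expressing full-length human PXR; 0% = DMSO and 100% = reference agonist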
An asterisk follows results filed as active; / = not tested or not shown. Only some compounds are listed: those with a hit (about 3.5% of all), similar ones and a draw of the others.

SMILES	STAT3 activator	FXIa inh 1536	thrombin 1536	FXIIa inh 1536	AHR activator	hK5 inh	AHR act cf	PXR act counter
c1ccc2oc(-c3csc(N4CCOCC4)n3)cc2c1	53	-2	-9	-9	6	-24	/	/
CCCN(CCC)S(=O)(=O)c1cc2c3c(c1)CCN3C(=O)CC2	/	/	/	/	1	/	/	/
Cc1cc(C)c2nc(SCC(=O)N3CC(=O)Nc4ccccc43)c(C#N)cc2c1	93	9	5	19	92*	-10	76*	77*
CCNC(=O)/C(C#N)=C/c1c(N2CCN(c3ccccc3)CC2)nc2c(C)cccn2c1=O	/	/	/	/	80*	/	69*	19*
O=C(NCc1cccnc1)c1cccc(Cl)c1	98	1	-1	12	4	-21	/	/
CCOC(=O)N1CCN(C(=O)COC(=O)c2cc(C)ccc2C)CC1	/	/	/	/	2	/	/	/
Cc1cc(-c2ccccc2)n[nH]1	95	12	10	17	4	16	/	/
N#CC1(NC(=O)CN2C(=O)c3ccc([N+](=O)[O-])cc3C2=O)CCCCC1	/	/	/	/	-2	/	/	/
Cc1cccc(-c2sc(Nc3ccccc3)n[n+]2-c2ccccc2)c1	/	/	/	/	108*	/	50*	132*
CCc1cccc(CC)c1NC(=O)CSc1nc2ccc(N3C(=O)C4C5C=CC(C5)C4C3=O)cc2s1 (stereo unspecified)	92	-1	-4	12	126*	-7	53*	69*
COCCn1c(SCC(=O)NC(=O)Cc2ccccc2)nc2ccccc2c1=O	/	/	/	/	0	/	/	/
O=C(Nc1ccc(F)c(Cl)c1)c1cncs1	/	/	/	/	101*	/	95*	26*
CC(=O)Nc1nc(-c2ccc3ccccc3c2)cs1	/	/	/	/	-4	/	/	/
Cc1nc(SCC(=O)Nc2nc3ccccc3s2)c(C#N)c(C)c1C	27	5	-10	15	-11	-21	/	/
COc1ccc(CCNc2nc(-c3ccc(O)cc3)cs2)cc1OC	/	/	/	/	39	/	/	/
c1ccc(-c2csc(=Nc3cccnc3)n2CC2CCCO2)cc1 (stereo unspecified)	92	5	4	15	80*	-13	55*	97*
O=C(C[n+]1cc(Br)cc2ccccc21)c1ccc(Br)cc1	/	/	/	/	101*	/	112*	30*
COc1cc(/C=N/NC(=O)c2cccc(NC(=O)c3ccccc3C)c2)ccc1O	/	/	/	/	15	/	/	/
COc1ccccc1NC(=O)c1ccccc1SC	91	-7	-5	6	4	9	/	/
COc1ccc(CCC(=O)NCCNC(=O)CCc2ccc(OC)cc2)cc1	/	/	/	/	-2	/	/	/
COc1ccccc1C(=O)Nc1ccc2c(C)cc(=O)oc2c1	/	/	/	/	98*	/	98*	41*
COc1ccc(/C=N/Nc2nc(Nc3ccccc3)nc(N3CCCCC3)n2)cc1OC	108	6	-6	13	14	0	/	/
CON/C=C(\C=Nc1ccc(F)cc1)c1ncc(C(F)(F)F)cc1Cl	114	-3	-2	14	89*	-18	94*	23*
Fc1ccc(/C=N/Nc2ncnc3nc[nH]c23)cc1F	85	3	2	8	103*	2	65*	32*
CC1CCCCC1NS(=O)(=O)CCNC(=O)c1ccc2c(c1)OCO2 (stereo unspecified)	/	/	/	/	5	/	/	/
SMILES	STAT3 activator	FXIa inh 1536	thrombin 1536	FXIIa inh 1536	AHR activator	hK5 inh	AHR act cf	PXR act counter
NNc1nc(-c2ccccc2)cs1	126	26	-7	13	80*	0	82*	27*
Cc1c(C(=O)/C=C/c2cccs2)oc2ccc(F)cc12	151*	0	4	13	81*	2	103*	76*
Cn1c(NC(=O)CCc2ccccc2)cc(=O)n(C)c1=O	121	-4	-1	0	149*	-10	109*	24*
c1ccc2nc3c(nc2c1)OCC1CCCCN31 (stereo unspecified)	/	/	/	/	102*	/	104*	46*
CCC(C)OC(=O)c1[nH]c2c(c1C)C(=O)CC(c1ccc(N(C)C)cc1)C2 (stereo unspecified)	104	7	-4	15	82*	-3	35	70*
Cc1[nH]c2ccccc2c1C(=O)/C=C/c1ccccc1Cl	98	-8	-9	4	147*	-6	123*	72*
Cc1[nH]n(C(N)=S)c(=O)c1N=Nc1cccc(C(F)(F)F)c1	/	/	/	/	143*	/	74*	21*
CSc1sc(C(=O)NN)c2c1C(O)CCC2 (stereo unspecified)	/	/	/	/	80*	/	11	4
COc1ccc(S(=O)(=O)NCCc2nnc3ccc(SCC(=O)Nc4nc(C)cs4)nn23)cc1	104	12	-2	9	5	1	/	/
Cc1c(C(=O)OCC(=O)N2CC(=O)Nc3ccccc32)oc2ccccc12	98	4	4	17	8	2	/	/
O=C(NC(=S)Nc1cccc([N+](=O)[O-])c1)c1ccccc1	/	0	-3	5	2	0	/	/
NNC(=O)c1ccccc1-n1cccc1	102	-4	-3	4	121*	-4	5	10
COc1ccc(-c2[nH]c(-c3ccccc3)nc2SCC(=O)Nc2nccs2)cc1	107	2	-2	4	109*	-8	78*	42*
COc1ccc(C(=O)COc2ccccc2C#N)cc1	/	0	-2	4	90*	1	67*	23*
Cc1c(Cc2ccccc2)c(=O)oc2c(C)c(OCC(=O)N[C@@H](Cc3ccccc3)C(=O)O)ccc12	/	/	/	/	0	/	/	/
